The values that follow come from ChEMBL document CHEMBL3826880, “Synthesis and evaluation of (+)-decursin derivatives as inhibitors of the Wnt/β-catenin pathway” (Bioorg Med Chem Lett, 2016).

Structures are written as SMILES. pIC50: −log10 of the molar value. Active and inactive are the calls of the source. The rule behind the calls is not given here.

Test system in one experiment: not listed separately
Kind of experiment: Inhibition of Wnt/beta-catenin pathway in human HEK293 cells at 20 uM after 15 hrs by TOPflash dual luciferase reporter gene assay. It counts as cell-based.
Settings: not given
In short, it runs like this:
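HEK293 TOPFlash reporter cells were seeded at 15,000 cells/well in duplicate and grown 24 h. Compounds were then added with Wnt3a-conditioned medium from Wnt3a-secreting L cells (0.22-filtered, two harvests combined); controls ran with or without Wnt3a-CM. After 15 h, dual luciferase activity was read as RLU normalized to cell titer, averaged over three experiments. Single-concentration screen at 20 µM.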
(In general: A reporter such as luciferase makes a cellular process visible.)
Broadly, the inhibition is the share of the control response that was lost under treatment. In turn, `COc1cccc(/C=C/C(=O)O[C@H]2Cc3cc4ccc(=O)oc4cc3OC2(C)C)c1OC` yielded an inhibition of 57.8%. The same measure, in the same setting: next, `CC(=O)Oc1ccc(CCC(=O)O[C@H]2Cc3cc4ccc(=O)oc4cc3OC2(C)C)cc1OC(C)=O`: 46.4%.

As to `CC(=O)Oc1cccc(CCC(=O)O[C@H]2Cc3cc4ccc(=O)oc4cc3OC2(C)C)c1OC(C)=O`, the inhibition was found to be 77.7%. The same measure, in the same setting: with `COc1ccc(/C=C/C(=O)O[C@H]2Cc3cc4ccc(=O)oc4cc3OC2(C)C)c(OC)c1` the figure was 52.8%; with `CC1(C)Oc2cc3oc(=O)ccc3cc2C[C@@H]1OC(=O)/C=C/c1ccc(O)c(O)c1`, 99.5%; with `COc1ccccc1CCC(=O)O[C@H]1Cc2cc3ccc(=O)oc3cc2OC1(C)C`, 50.4%. `COc1ccc(/C=C/C(=O)O[C@H]2Cc3cc4ccc(=O)oc4cc3OC2(C)C)cc1`: the inhibition was found to be 54.8%.

The compound `CC(=O)Oc1ccc(CCC(=O)O[C@H]2Cc3cc4ccc(=O)oc4cc3OC2(C)C)cc1` yielded an inhibition of 12%.

In the case of `CC(=O)Oc1ccccc1/C=C/C(=O)O[C@H]1Cc2cc3ccc(=O)oc3cc2OC1(C)C`, the inhibition was found to be 95.9%.

On to `COc1ccc(/C=C/C(=O)O[C@H]2Cc3cc4ccc(=O)oc4cc3OC2(C)C)cc1OC`, for which the inhibition amounted to 42.3%.

The compound `CC(=O)Oc1ccccc1CCC(=O)O[C@H]1Cc2cc3ccc(=O)oc3cc2OC1(C)C` came in with an inhibition of 23.1%.

Take `CC(=O)Oc1ccc(/C=C/C(=O)O[C@H]2Cc3cc4ccc(=O)oc4cc3OC2(C)C)cc1OC(C)=O`: the inhibition is 94%. The same measure, in the same setting: with `CC(=O)Oc1cccc(/C=C/C(=O)O[C@H]2Cc3cc4ccc(=O)oc4cc3OC2(C)C)c1` the figure was 97%; with `CC1(C)Oc2cc3oc(=O)ccc3cc2C[C@@H]1OC(=O)/C=C/c1cccc(O)c1O`, 95.7%; with `CC1(C)Oc2cc3oc(=O)ccc3cc2C[C@@H]1OC(=O)/C=C/c1ccc(Br)cc1`, 40.1%. Same read-out and setting: with `CC(C)=CC(=O)O[C@H]1Cc2cc3ccc(=O)oc3cc2OC1(C)C` [DECURSIN] the figure was 79.4%. Compound `CC1(C)Oc2cc3oc(=O)ccc3cc2C[C@@H]1OC(=O)/C=C/c1cccc(Br)c1` yielded an inhibition of 84.8%.

Take `CC1(C)Oc2cc3oc(=O)ccc3cc2C[C@@H]1OC(=O)/C=C/c1cc(O)c(O)c(O)c1`: the inhibition was 75.3%. On the same count and under the same terms, with `CC1(C)Oc2cc3oc(=O)ccc3cc2C[C@@H]1OC(=O)CCc1cccc(O)c1` the figure was 42%; with `CC(=O)Oc1cccc(/C=C/C(=O)O[C@H]2Cc3cc4ccc(=O)oc4cc3OC2(C)C)c1OC(C)=O`, 89.7%; with `COc1ccc(CCC(=O)O[C@H]2Cc3cc4ccc(=O)oc4cc3OC2(C)C)cc1OC`, 25.1%. `CC1(C)Oc2cc3oc(=O)ccc3cc2C[C@@H]1OC(=O)/C=C/c1ccc(O)cc1` gave an inhibition of 78.1%. On the same count and under the same terms, with `COc1cccc(/C=C/C(=O)O[C@H]2Cc3cc4ccc(=O)oc4cc3OC2(C)C)c1` the figure was 87.5%; with `CC(=O)Oc1cc(/C=C/C(=O)O[C@H]2Cc3cc4ccc(=O)oc4cc3OC2(C)C)cc(OC(C)=O)c1OC(C)=O`, 67.4%.

In turn, `CC1(C)Oc2cc3oc(=O)ccc3cc2C[C@@H]1OC(=O)CCc1cccc(O)c1O` gave an inhibition of 81.4%. The same measure, in the same setting: next, `CC(=O)Oc1ccc(/C=C/C(=O)O[C@H]2Cc3cc4ccc(=O)oc4cc3OC2(C)C)cc1`: 79.6%; `CC1(C)Oc2cc3oc(=O)ccc3cc2C[C@@H]1OC(=O)/C=C/c1cccc(F)c1`: 93.6%. For `COc1ccc(OC)c(/C=C/C(=O)O[C@H]2Cc3cc4ccc(=O)oc4cc3OC2(C)C)c1`, the inhibition was found to be 65.3%. Still for that read-out and setting: with `COc1cccc(CCC(=O)O[C@H]2Cc3cc4ccc(=O)oc4cc3OC2(C)C)c1` the figure was 49.9%.

`COc1cc(OC)c(OC)cc1/C=C/C(=O)O[C@H]1Cc2cc3ccc(=O)oc3cc2OC1(C)C` gave an inhibition of 59.6%.

`CC(=O)Oc1cccc(CCC(=O)O[C@H]2Cc3cc4ccc(=O)oc4cc3OC2(C)C)c1`: the inhibition came out at 27.5%. Same read-out and setting: with `COc1ccccc1/C=C/C(=O)O[C@H]1Cc2cc3ccc(=O)oc3cc2OC1(C)C` the figure was 88.3%; with `COc1ccc(CCC(=O)O[C@H]2Cc3cc4ccc(=O)oc4cc3OC2(C)C)cc1`, 41.5%. Still for that read-out and setting: next, `COc1cc(/C=C/C(=O)O[C@H]2Cc3cc4ccc(=O)oc4cc3OC2(C)C)cc(OC)c1OC`: 46.9%; `CC1(C)Oc2cc3oc(=O)ccc3cc2C[C@@H]1OC(=O)/C=C/c1cccc(O)c1`: 93.3%; `CC1(C)Oc2cc3oc(=O)ccc3cc2C[C@@H]1OC(=O)/C=C/c1ccc([N+](=O)[O-])cc1`: 34.3%. On the same count and under the same terms, next, `CC1(C)Oc2cc3oc(=O)ccc3cc2C[C@@H]1OC(=O)CCc1ccccc1`: 10.6%; `COc1ccc(OC)c(CCC(=O)O[C@H]2Cc3cc4ccc(=O)oc4cc3OC2(C)C)c1`: 19.9%. In turn, `COc1ccc(CCC(=O)O[C@H]2Cc3cc4ccc(=O)oc4cc3OC2(C)C)c(OC)c1` returned an inhibition of 18.8%. In the case of `CC1(C)Oc2cc3oc(=O)ccc3cc2C[C@@H]1OC(=O)CCc1ccc(O)cc1`, the inhibition is 32.8%. On the same count and under the same terms, with `CC1(C)Oc2cc3oc(=O)ccc3cc2C[C@@H]1OC(=O)/C=C/c1ccccc1` the figure was 81.1%; with `COc1cccc(CCC(=O)O[C@H]2Cc3cc4ccc(=O)oc4cc3OC2(C)C)c1OC`, 13.5%. Compound `CC1(C)Oc2cc3oc(=O)ccc3cc2C[C@@H]1OC(=O)CCc1ccc(O)c(O)c1` registered an inhibition of 68%. The same measure, in the same setting: with `CC1(C)Oc2cc3oc(=O)ccc3cc2C[C@@H]1OC(=O)/C=C/c1ccccc1O` the figure was 94.2%; with `CC1(C)Oc2cc3oc(=O)ccc3cc2C[C@@H]1OC(=O)CCc1ccccc1O`, 10%.

Test system in the next experiment: not listed separately
Description: Cytotoxicity against human PC3 cells assessed as cell viability after 24 to 48 hrs by cell Titer-Glo assay. It counts as functional, cell-based. The settings on record: PC-3. In short, it runs like this: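 Androgen-independent PC3 cells in 96-well plates were exposed to varying compound concentrations for 24 h (figure legend) or 48 h (methods note). Viability was measured in triplicate with the CellTiter-Glo luminescent assay.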
Background: ATP-based viability assays read luminescence as a measure of living cells.
Usually pIC50 stands for −log10 of the IC50, conventionally taken in molar units. `CC(=O)Oc1cccc(/C=C/C(=O)O[C@H]2Cc3cc4ccc(=O)oc4cc3OC2(C)C)c1`: the pIC50 was 5.05.

Test system in a further experiment: not listed separately
Kind of experiment: Inhibition of Wnt/beta-catenin pathway in human HEK293 cells assessed as decrease in Wnt3a-CM-induced beta-catenin response transcription after 15 hrs by TOPflash dual luciferase reporter gene assay. The settings on record: HEK293, 15 h. The format is cell-based.
For `CC(=O)Oc1cccc(/C=C/C(=O)O[C@H]2Cc3cc4ccc(=O)oc4cc3OC2(C)C)c1`, the pIC50 is 5.01.

Another experiment concerns the target T1, Catenin beta-1 (Homo sapiens) (UniProt P35222).
T1 sequence (whole entry): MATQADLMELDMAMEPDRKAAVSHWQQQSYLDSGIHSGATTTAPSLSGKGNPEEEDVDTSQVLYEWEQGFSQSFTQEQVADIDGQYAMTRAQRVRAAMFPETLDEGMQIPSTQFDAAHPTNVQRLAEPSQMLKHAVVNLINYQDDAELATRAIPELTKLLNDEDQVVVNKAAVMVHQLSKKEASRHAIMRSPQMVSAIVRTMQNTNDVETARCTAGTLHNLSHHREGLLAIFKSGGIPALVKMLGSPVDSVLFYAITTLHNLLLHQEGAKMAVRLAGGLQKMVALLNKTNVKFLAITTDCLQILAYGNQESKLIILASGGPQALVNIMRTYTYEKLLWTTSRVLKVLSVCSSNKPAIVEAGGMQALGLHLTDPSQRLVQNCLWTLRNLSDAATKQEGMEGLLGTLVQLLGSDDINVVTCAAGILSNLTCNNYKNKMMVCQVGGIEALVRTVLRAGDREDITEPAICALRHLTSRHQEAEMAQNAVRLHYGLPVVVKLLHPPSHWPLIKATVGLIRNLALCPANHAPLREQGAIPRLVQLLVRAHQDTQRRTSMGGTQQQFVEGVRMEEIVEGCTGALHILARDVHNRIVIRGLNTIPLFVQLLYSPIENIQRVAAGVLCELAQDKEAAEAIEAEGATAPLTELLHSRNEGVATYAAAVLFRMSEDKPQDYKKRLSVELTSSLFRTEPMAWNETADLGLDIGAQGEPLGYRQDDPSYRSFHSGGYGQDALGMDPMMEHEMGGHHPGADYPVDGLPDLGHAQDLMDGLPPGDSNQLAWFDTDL
Description: Downregulation of Wnt3a-CM-induced beta-catenin levels in human HEK293 cells at 12.5 to 50 uM after 15 hrs by Western blot analysis. It counts as cell-based.
Settings: not given
In short, it runs like this:
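HEK293 reporter cells were treated with vehicle (DMSO) or compound in the presence of Wnt3a-CM for 15 h. Cytosolic proteins were western blotted with a β-catenin antibody, then reprobed for actin as the fraction control, with HRP secondary and ECL detection.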
Background: Immunoblotting shows a protein as a band on a membrane.
For the compound `CC(=O)Oc1cccc(/C=C/C(=O)O[C@H]2Cc3cc4ccc(=O)oc4cc3OC2(C)C)c1`, the result was Active.

The target in a further experiment is T1, Catenin beta-1 (Homo sapiens). Description: Downregulation of cytoplasmic beta-catenin levels in human PC3 cells after 15 hrs by Western blot analysis. It counts as cell-based. Conditions: PC-3. In short, it runs like this:
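Cytosolic fractions from PC3 cells (DMEM, 10% FBS) treated with vehicle (DMSO) or compound were western blotted with a β-catenin antibody, then reprobed with anti-actin as the fraction control.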
For `CC(=O)Oc1cccc(/C=C/C(=O)O[C@H]2Cc3cc4ccc(=O)oc4cc3OC2(C)C)c1`, the Activity entry is “Dose-dependent effect”.

The target is the same in another experiment. Kind of experiment: Inhibition of beta-catenin levels in human PC3 cells assessed as downregulation of cyclinD1 levels at 12.5 to 50 uM after 15 hrs by Western blot analysis. The settings on record: PC-3. The format is cell-based. In short, it runs like this:
(§1)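 PC3 cells were incubated with vehicle (DMSO) or compound for 15 h. Cell extracts were western blotted with anti-cyclin D1 and anti-myc antibodies, then reprobed with anti-actin as the control, with ECL detection.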
`CC(=O)Oc1cccc(/C=C/C(=O)O[C@H]2Cc3cc4ccc(=O)oc4cc3OC2(C)C)c1`: the inhibition entry was “Active”.

The next experiment has the same target. Description: Inhibition of beta-catenin levels in human PC3 cells assessed as downregulation of c-myc levels at 12.5 to 50 uM after 15 hrs by Western blot analysis. The format is cell-based. The settings on record: PC-3. In short, it runs like this: as §1
As to `CC(=O)Oc1cccc(/C=C/C(=O)O[C@H]2Cc3cc4ccc(=O)oc4cc3OC2(C)C)c1`, the inhibition entry is “Active”.

Test system in a further experiment: not listed separately
Kind of experiment: Antitumor activity against human PC3 cells xenografted in athymic nude mouse at 50 mg/kg, ip administered daily for 5 weeks. The format is functional. Conditions: PC-3, ip, 840 h, read-out: TGI.
In the case of `CC1(C)Oc2cc3oc(=O)ccc3cc2C[C@@H]1OC(=O)/C=C/c1ccc(O)c(O)c1`, the inhibition in vivo at 50 mg/kg was greater than 80%.

Test system in a further experiment: not listed separately
Description: Inhibition of Wnt/beta-catenin pathway in human HEK293 cells after 15 hrs by TOPflash dual luciferase reporter gene assay. The format is cell-based. Conditions: HEK293, 15 h.
With `CC1(C)Oc2cc3oc(=O)ccc3cc2C[C@@H]1OC(=O)/C=C/c1ccc(O)c(O)c1`, the negative logarithm of the IC50 (pIC50) was 4.91. For `CC(C)=CC(=O)O[C@H]1Cc2cc3ccc(=O)oc3cc2OC1(C)C` [DECURSIN], the pIC50 is 3.75.
